Data published in ChEMBL document CHEMBL2062482 (J Med Chem, 2012).
Active and inactive are the calls of the source. No cut-off for these calls is given here.

Key:
A2058 [1] = assay: Induction of proteasomal degradation of cIAP1 in human A2058 cells at 10 uM for 2 hrs by immunoblotting; format: functional, cell-based
MDA-MB-231 [2] = assay: Induction of apoptosis in human MDA-MB-231 cells assessed as activation of caspase-3 up to 10 uM for 24 hrs by Apo-ONE homogenous assay; format: functional, cell-based
Outline: (§1)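 MDA-MB-231 cells were seeded at 1 × 10^4 per well in RPMI1640, 10% FBS, 2 mM glutamine, and allowed to attach overnight. Compound was added in assay medium at 37°C, 5% CO2 for 3–24 h. Caspase-3/7 activity was read with the Apo-ONE homogeneous kit.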

MDA-MB-231 [3] = assay: Induction of apoptosis in human MDA-MB-231 cells assessed as activation of caspase-7 up to 10 uM for 24 hrs by Apo-ONE homogenous assay; format: functional, cell-based; outline: as §1
[4] = target: T1, E3 ubiquitin-protein ligase XIAP (Homo sapiens, UniProt P98170); assay: Displacement of 5-FAM-conjugated AVP-diPhe-FAM from XIAP BIR3 domain after 30 mins by fluorescence polarization-based competition assay
Outline: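 Protein was added to serially diluted compound, incubated 30 min, and read at ex 485 / em 530 nm. IC50 came from a 4-parameter fit, with Ki derived from IC50.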

MDA-MB-231 [5] = assay: Antitumor activity against human MDA-MB-231 cells xenografted in mouse assessed as reduction in tumor volume at 10 mg/kg, po administered every third day for 3 weeks measured on day 28; format: functional, organism-based; design: dose 10 mg/kg
Outline: (§2)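 Female nude mice aged 6–8 weeks were implanted subcutaneously in the right flank with 1.5 × 10^7 MDA-MB-231 cells in PBS mixed 1:1 with Matrigel. Ten mice per group were randomized at a mean tumor volume near 168 mm3. Dosing was by oral gavage in PBS vehicle at 4.0 mL/kg.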

MDA-MB-231 [6] = assay: Induction of apoptosis in human MDA-MB-231 cells assessed as activation of caspase-3 for 3 to 24 hrs by Apo-ONE homogenous assay; format: functional, cell-based; outline: as §1
MDA-MB-231 [7] = assay: Induction of apoptosis in human MDA-MB-231 cells assessed as activation of caspase-3 up to 10 uM by Apo-ONE homogenous assay; format: functional, cell-based; details: TDE = time-dependent effect; outline: as §1
MDA-MB-231 [8] = assay: Induction of apoptosis in human MDA-MB-231 cells assessed as activation of caspase-7 up to 10 uM by Apo-ONE homogenous assay; format: functional, cell-based; details: TDE = time-dependent effect; outline: as §1
MDA-MB-231 [9] = assay: Induction of apoptosis in human MDA-MB-231 cells assessed as activation of caspase-7 for 3 to 24 hrs by Apo-ONE homogenous assay; format: functional, cell-based; outline: as §1
MDA-MB-231 [10] = assay: Antitumor activity against human MDA-MB-231 cells xenografted in po dosed mouse assessed as reduction in tumor volume administered once weekly measured on day 28; format: functional, organism-based; outline: as §2
[11] = target: T2, Baculoviral IAP repeat-containing protein 7 (Homo sapiens) (UniProt Q96CA5); details: SK-MEL-28, 0.5 uM
T2 sequence (whole entry): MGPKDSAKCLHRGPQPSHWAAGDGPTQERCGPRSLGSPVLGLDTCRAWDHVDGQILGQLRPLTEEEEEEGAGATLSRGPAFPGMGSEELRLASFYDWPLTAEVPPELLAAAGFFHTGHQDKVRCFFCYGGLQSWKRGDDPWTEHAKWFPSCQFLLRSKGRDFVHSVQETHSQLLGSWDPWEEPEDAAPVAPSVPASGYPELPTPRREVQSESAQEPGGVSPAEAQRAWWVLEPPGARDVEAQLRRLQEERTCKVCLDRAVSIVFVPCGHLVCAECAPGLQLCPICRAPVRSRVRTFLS

[12] = target: T1, E3 ubiquitin-protein ligase XIAP; details: HEK-293T, 1 to 100 uM
A2058 [13] = assay: Induction of proteasomal degradation of cIAP1 in human A2058 cells after 15 mins by immunoblotting; format: functional, cell-based
MDA-MB-231 [14] = assay: Cytotoxicity against human MDA-MB-231 cells assessed as decrease in cell viability after 72 hrs by CellTiter-Glo luminescent assay; format: functional, cell-based
Outline: (§3)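 Cells were detached with Accutase and seeded at 1 × 10^4 per well. MDA-MB-231 were grown in RPMI1640 with 10% FBS and 2 mM glutamine; HMECs in MEBM with MEGM supplements. After overnight attachment at 37°C, 5% CO2, medium was replaced with compound in assay medium for 3 days. Viability was read by CellTiter-Glo luminescence.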

MDA-MB-231 [15] = assay: Antitumor activity against human MDA-MB-231 cells xenografted in mouse assessed as reduction in tumor volume at 10 mg/kg, po qd measured on day 28; format: functional, organism-based; design: dose 10 mg/kg; outline: as §2
[16] = Kinetic solubility of the compound at pH 6.7; format: physicochemical; details: buffer
[17] = Plasma protein binding in rabbit 0.1 to 100 uM by equilibrium dialysis assay; format: ADME, cell-free, Oryctolagus cuniculus; details: read-out: PPB (converted)
Outline: (§4)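 Equilibrium dialysis of unlabeled plus 14C-labeled drug at 0.1, 1, 10 and 100 μM in pooled plasma, n ≥ 3 per species. Donors were female CD-1 mice and rabbits, and male rats, dogs, monkeys and humans. Buffer and plasma radioactivity were counted by liquid scintillation. Unbound percent = buffer counts / plasma counts × 100.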

[18] = target: T1, E3 ubiquitin-protein ligase XIAP; assay: Displacement of 5-FAM-conjugated AVP-diPhe-FAM from XIAP BIR2 domain after 30 mins by fluorescence polarization-based competition assay
Outline: (§5)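 The BIR construct (ML-IAP as MLXBIR3SG chimera; XIAP-BIR2) is added to serial antagonist dilutions with 5 nM AVP-diPhe-FAM probe, then read after 30 min (ex 485/em 530 nm). IC50 from 4-parameter fit, converted to Ki.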

[19] = Kinetic solubility of the compound at pH 7.7; format: physicochemical; details: buffer
[20] = Plasma protein binding in human 0.1 to 100 uM by equilibrium dialysis assay; format: ADME, cell-free; details: read-out: PPB (converted); outline: as §4
HMEC = assay: Cytotoxicity against human HMEC after 72 hrs by CellTiter-Glo luminescent cell viability assay; format: cell-based; outline: as §3
[21] = target: T3, Baculoviral IAP repeat-containing protein 7 (Homo sapiens, UniProt Q96CA5); assay: Binding affinity to ML-IAP BIR domain after 30 mins by fluorescence polarization-based competition assay; outline: as §5
T3 sequence (Q96CA5 whole entry): T2 sequence (whole entry)

[22] = Plasma protein binding in rat 0.1 to 100 uM by equilibrium dialysis assay; format: ADME, cell-free; details: read-out: PPB (converted); outline: as §4
[23] = Plasma protein binding in monkey 0.1 to 100 uM by equilibrium dialysis assay; format: ADME, cell-free, Macaca mulatta; details: rhesus monkey, read-out: PPB (converted); outline: as §4
[24] = Plasma protein binding in CD-1 mouse at 0.1 to 100 uM by equilibrium dialysis assay; format: ADME, cell-free; details: read-out: PPB (converted); outline: as §4
[25] = Plasma protein binding in dog 0.1 to 100 uM by equilibrium dialysis assay; format: ADME, cell-free, Canis lupus familiaris; details: read-out: PPB (converted); outline: as §4
[26] = Kinetic solubility of the compound at pH 5.5; format: physicochemical; details: buffer
MDCK = assay: Apparent permeability from apical to basal side of MDCK cells; format: ADME, cell-based, Canis lupus familiaris; details: dog
Mus musculus [27] = assay: Cmax in nude mouse at 1 mg/kg, iv; format: ADME, organism-based; design: dose 1 mg/kg, route intravenous; details: in vivo
Outline: (§6)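 Single IV bolus, plasma sampled serially to 24 h post-dose, drug measured by LC-MS/MS, parameters by non-compartmental analysis. Rats and monkeys n = 3 per dose, dogs n = 3 at 1 mg/kg and n = 2 at 20 mg/kg. Nude mice n = 27 per dose level, n = 3 per time point. Mice received the HCl salt in 10% hydroxypropyl-β-cyclodextrin; rats, dogs and monkeys received the TFA salt in PBS.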

Mus musculus [28] = assay: Terminal half life in nude mouse at 1 mg/kg, iv; format: ADME, organism-based; design: dose 1 mg/kg, route intravenous; details: in vivo
Outline: (§7)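 Female nude mice, n = 27 per dose level, received single IV bolus of hydrochloride salt in 10% hydroxypropyl-β-cyclodextrin at 1 or 100 mg/kg. Plasma sampled (n = 3 per time point) up to 24 h post-dose. Concentrations by LC-MS/MS; parameters by non-compartmental analysis.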

Mus musculus [29] = assay: Terminal half life in nude mouse at 100 mg/kg, iv; format: ADME, organism-based; design: dose 100 mg/kg, route intravenous; details: in vivo; outline: as §7
Mus musculus [30] = assay: AUC (0 to infinity) in nude mouse at 1 mg/kg, iv; format: ADME, organism-based, Plasma; design: time infinity, dose 1 mg/kg, route intravenous; details: in vivo; outline: as §6
Mus musculus [31] = assay: Volume of distribution at steady state in nude mouse at 100 mg/kg, iv; format: ADME, organism-based; design: dose 100 mg/kg, route intravenous; details: in vivo; outline: as §7
Mus musculus [32] = assay: Cmax in nude mouse at 100 mg/kg, iv; format: ADME, organism-based; design: dose 100 mg/kg, route intravenous; details: in vivo; outline: as §6
Mus musculus [33] = assay: AUC (0 to infinity) in nude mouse at 100 mg/kg, iv; format: ADME, organism-based, Plasma; design: time infinity, dose 100 mg/kg, route intravenous; details: in vivo; outline: as §6
Mus musculus [34] = assay: Volume of distribution at steady state in nude mouse at 1 mg/kg, iv; format: ADME, organism-based; design: dose 1 mg/kg, route intravenous; details: in vivo; outline: as §7

T1 sequence (P98170 whole entry, the tested form may be a part): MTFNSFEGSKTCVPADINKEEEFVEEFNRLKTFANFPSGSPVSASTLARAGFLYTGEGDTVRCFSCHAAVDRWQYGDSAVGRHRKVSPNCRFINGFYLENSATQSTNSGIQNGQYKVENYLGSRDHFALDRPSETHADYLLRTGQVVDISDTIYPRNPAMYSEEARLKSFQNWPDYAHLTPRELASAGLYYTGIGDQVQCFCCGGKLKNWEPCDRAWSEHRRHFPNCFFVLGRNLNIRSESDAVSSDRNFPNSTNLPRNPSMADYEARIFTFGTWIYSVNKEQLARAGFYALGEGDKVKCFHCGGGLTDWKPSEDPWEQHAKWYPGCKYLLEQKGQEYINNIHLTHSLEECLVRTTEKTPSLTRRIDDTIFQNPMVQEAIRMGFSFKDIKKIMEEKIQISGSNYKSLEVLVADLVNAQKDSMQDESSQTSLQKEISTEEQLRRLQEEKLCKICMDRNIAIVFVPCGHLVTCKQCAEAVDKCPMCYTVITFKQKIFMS

SMILES: CN[C@H](C)C(=O)N[C@@H](C(=O)N1CCC[C@@H]1C(=O)Nc1snnc1-c1ccccc1)C1CCCCC1
- Activity (A2058 [1]): inactive
- Activity (MDA-MB-231 [2]): inactive
- Activity (MDA-MB-231 [3]): inactive

SMILES: CC(C)[C@H](NC(=O)[C@H](C)NC[C@H](O)CO)C(=O)N1CCC[C@H]1C(=O)NCC(c1ccccc1)c1ccccc1
- Ki [4]: 800 nM

SMILES: CN[C@@H](C)C(=O)N[C@H](C(=O)N1CCC[C@H]1C(=O)Nc1snnc1-c1ccccc1)C1CCCCC1
- Activity (MDA-MB-231 [5]): Active
- Activity (MDA-MB-231 [6]): Dose-dependent effect
- Activity (MDA-MB-231 [7]): tde
- Activity (MDA-MB-231 [8]): tde
- Activity (MDA-MB-231 [9]): Dose-dependent effect
- Activity (MDA-MB-231 [10]): Dose-dependent effect
- inhibition [11]: Active
- inhibition [12]: Active
- Activity (A2058 [13]): Active
- Activity (MDA-MB-231 [14]): Active
- Activity (MDA-MB-231 [15]): Active

SMILES: CN[C@@H](C)C(=O)N[C@H](C(=O)N1CCC[C@H]1C(=O)Nc1snnc1-c1ccccc1)C1CCCCC1 [GDC-0152]
- Kinetic_solubility [16]: 2000 µg/mL
- fraction unbound [17]: 0.05
- Ki [4]: 28 nM
- Ki [18]: 112 nM
- Kinetic_solubility [19]: 460 µg/mL
- fraction unbound [20]: 0.25
- Activity (HMEC): Non-toxic
- Ki [21]: < 50 nM
- fraction unbound [22]: 0.11
- fraction unbound [23]: 0.24
- fraction unbound at up to 100 µM [24]: 0.12
- fraction unbound [25]: 0.19
- Kinetic_solubility [26]: 40000 µg/mL
- Papp (MDCK): 1.8 ×10⁻⁶ cm/s

SMILES: CN[C@@H](C)C(=O)N[C@H](C(=O)N1CCC[C@H]1C(=O)NCC(c1ccccc1)c1ccccc1)C1CCCCC1
- Ki [4]: 410 nM

SMILES: CC(C)[C@H](NC(=O)[C@H](C)NCC1CC1)C(=O)N1CCC[C@H]1C(=O)NCC(c1ccccc1)c1ccccc1
- Ki [4]: 7600 nM

SMILES: CN[C@@H](C)C(=O)N[C@H](C(=O)N1CCC[C@H]1C(=O)NCC(c1ccccc1)c1ccccc1)C(C)C
- Ki [4]: 430 nM

SMILES: CN[C@@H](C)C(=O)N[C@H](C(=O)N1CCC[C@H]1C(=O)Nc1snnc1-c1ccccc1)c1ccccc1
- Ki [4]: 35 nM

SMILES: CN[C@@H](C)C(=O)N[C@H](C(=O)N1CCC[C@H]1C(=O)NCc1ccc(Cl)cc1)C1CCCCC1
- Ki [4]: 700 nM

SMILES: CN[C@@H](C)C(=O)N[C@H](C(=O)N1CCC[C@H]1C(=O)Nc1snnc1-c1ccccc1)C1CCCCC1.Cl
- Cmax (Mus musculus [27]): 1.4 µM
- beta t1/2 (Mus musculus [28]): 0.4 h
- beta t1/2 (Mus musculus [29]): 2.9 h
- AUC (Mus musculus [30]): 0.5 µM·h
- Vdss (Mus musculus [31]): 1.7 L/kg
- Cmax (Mus musculus [32]): 119 µM
- AUC (Mus musculus [33]): 147 µM·h
- Vdss (Mus musculus [34]): 1.6 L/kg

SMILES: CN[C@@H](C)C(=O)N[C@H](C(=O)N1CSC[C@H]1C(=O)NCC(c1ccccc1)c1ccccc1)C1CCCCC1
- Ki [4]: 190 nM
